The source made the active and inactive calls. The rule behind the calls is not given here.

The test system of the first assay is HCT-116. The assay can be described thus: Cell cycle arrest in human HCT116 cells assessed as accumulation at G0/G1 phase at 0.001 to 10 uM after 24 hrs by EdU-staining based high content imaging analysis.
Settings: not given
The assay is classed as functional. The method, boiled down: (§1)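 HCT-116 cells plated on poly-lysine-coated plates overnight, then treated 24 h with compound (DMSO stock diluted into McCoy's medium with 10% FBS). EdU labelling of newly synthesized DNA, 4% formaldehyde fixation, then high-content imaging in three fluorescent channels for total cell count, DNA content and S-phase cells. Means of three biological replicates, SEM.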
On to `CC(=O)Nc1ccc(-c2c(C)nn(-c3nc(-c4ccc(Cl)c(Cl)c4)c(SC(C)C)s3)c2C(=O)O)cc1`, for which the result was inactive.

A further assay concerns BJAB. The assay can be described thus: Antiproliferative activity against human BJAB cells after 4 days. The settings on record: Homo sapiens, BJAB, 96 h. The assay is classed as functional, cell-based.
A word on the IC50: it is the midpoint of a concentration-inhibition curve. A higher IC50 goes with lower potency. In turn, `O=C(O)/C(Cc1ccccc1[N+](=O)[O-])=N\Nc1nc(-c2ccc(Cl)c(Cl)c2)cs1` returned a 50% inhibitory concentration (IC50) of 20 µM.

Staying with this assay, now noted: Homo sapiens, BJAB, 96 h; read-out: EC50.
A word on the EC50: it is the midpoint of the concentration-response curve. Take `Cc1cc(-c2c(C)nn(-c3nc(-c4ccc(Cl)c(Cl)c4)c(SC(C)C)s3)c2C(=O)O)cc(C)n1`: the 50% effective concentration (EC50) turned out to be 0.58 µM. In the case of `Cc1nn(-c2nc(-c3ccc(Cl)c(Cl)c3)c(SC(C)C)s2)c(C(=O)O)c1-c1cccc(Cl)c1`, the 50% effective concentration (EC50) was determined as 13.6 µM. As for `Cc1cc(C#N)cc(-c2c(C)nn(-c3nc(-c4ccc(Cl)c(Cl)c4)c(SC(C)C)s3)c2C(=O)O)c1`, the half-maximal effective concentration (EC50) worked out at 4.8 µM.

As for `COc1ccc(-c2c(C)nn(-c3nc(-c4ccc(Cl)c(Cl)c4)c(SC(C)C)s3)c2C(=O)O)cc1`, the EC50 turned out to be 2.1 µM.

On to `CCOc1ncccc1-c1c(C)nn(-c2nc(-c3ccc(Cl)c(Cl)c3)c(SC(C)C)s2)c1C(=O)O`, for which the EC50 is 11 µM. Turning to `COc1cc(C#N)cc(-c2c(C)nn(-c3nc(-c4ccc(Cl)c(Cl)c4)c(SC(C)C)s3)c2C(=O)O)c1`, the EC50 came out at 5.2 µM. As to `Cc1nn(-c2nc(-c3ccc(Cl)c(Cl)c3)c(SC(C)C)s2)c(C(=O)O)c1-c1ccc(Cl)cc1`, the concentration for a half-maximal effect (EC50) was 2.5 µM.

Consider `CC(=O)Nc1ccc(-c2c(C)nn(-c3nc(-c4ccc(Cl)c(Cl)c4)c(SC(C)C)s3)c2C(=O)O)cc1`, for which the EC50 worked out at 139 µM. For the molecule `Cc1cccc(-c2c(C)nn(-c3nc(-c4ccc(Cl)c(Cl)c4)c(SC(C)C)s3)c2C(=O)O)c1`, the EC50 came out at 17 µM.

Turning to `Cc1nn(-c2nc(-c3ccc(Cl)c(Cl)c3)c(SC(C)C)s2)c(C(=O)O)c1-c1cc(C#N)cc(C(F)(F)F)c1`, the concentration giving a half-maximal response (EC50) was 3.6 µM. For `COC(=O)c1c(Cc2ccccc2[N+](=O)[O-])c(C)nn1-c1nc(-c2ccc(Cl)c(Cl)c2)cs1`, the EC50 turned out to be 377 µM. Regarding `COC(=O)c1c(Cc2ccccc2[N+](=O)[O-])c(C)nn1-c1nc(-c2ccc(Cl)c(Cl)c2)c(SC(C)C)s1`, the concentration giving a half-maximal response (EC50) amounted to 93 µM. As for `Cc1ccc(-c2c(C)nn(-c3nc(-c4ccc(Cl)c(Cl)c4)c(SC(C)C)s3)c2C(=O)O)cc1`, the EC50 worked out at 3.8 µM. With `Cc1nn(-c2nc(-c3ccc(Cl)c(Cl)c3)c(SC(C)C)s2)c(C(=O)O)c1-c1cnccn1`, the 50% effective concentration (EC50) amounted to 14 µM. On the same count and under the same terms, then `CCSc1sc(-n2nc(C)c(Cc3ccccc3[N+](=O)[O-])c2C(=O)O)nc1-c1ccc(Cl)c(Cl)c1`, with 59 µM; and `Cc1nn(-c2nc(-c3ccc(Cl)c(Cl)c3)c(SC(C)C)s2)c(C(=O)O)c1-c1ccncc1`, with 5.9 µM; and `Cc1nn(-c2nc(-c3ccc(Cl)c(Cl)c3)c(SC(C)C)s2)c(C(=O)O)c1-c1ccccc1Cl`, with 13.1 µM. With `COc1ccc(C)cc1-c1c(C)nn(-c2nc(-c3ccc(Cl)c(Cl)c3)c(SC(C)C)s2)c1C(=O)O`, the EC50 is 9.5 µM.

Take `Cc1nn(-c2nc(-c3ccc(Cl)c(Cl)c3)c(SC(C)C)s2)c(C(=O)O)c1-c1cccc(F)c1`: the EC50 worked out at 0.9 µM. With `Cc1nn(-c2nc(-c3ccc(Cl)c(Cl)c3)c(SC(C)C)s2)c(C(=O)O)c1-c1cccnc1`, the half-maximal effective concentration (EC50) came to 12 µM. With `Cc1nn(-c2nc(-c3ccc(Cl)c(Cl)c3)c(SC(C)C)s2)c(C(=O)O)c1-c1ccccc1`, the EC50 lay within 3 to 3.4 µM. Consider `Cc1nn(-c2nc(-c3ccc(Cl)c(Cl)c3)c(SC(C)C)s2)c(C(=O)O)c1-c1cncc(C#N)c1`, for which the 50% effective concentration (EC50) came out at 20 µM. On the same count and under the same terms, then `COc1cc(-c2c(C)nn(-c3nc(-c4ccc(Cl)c(Cl)c4)c(SC(C)C)s3)c2C(=O)O)cc(C(F)(F)F)c1`, with 1.38 µM; and `Cc1nn(-c2nc(-c3ccc(Cl)c(Cl)c3)c(SC(C)C)s2)c(C(=O)O)c1-c1cccc(C(F)(F)F)c1`, with 22 µM. As for `Cc1ccccc1-c1c(C)nn(-c2nc(-c3ccc(Cl)c(Cl)c3)c(SC(C)C)s2)c1C(=O)O`, the concentration for a half-maximal effect (EC50) was 5.5 µM. For `COc1cc(Cl)cc(-c2c(C)nn(-c3nc(-c4ccc(Cl)c(Cl)c4)c(SC(C)C)s3)c2C(=O)O)c1`, the EC50 was determined as 0.76 µM. On to `Cc1cc(Cl)cc(-c2c(C)nn(-c3nc(-c4ccc(Cl)c(Cl)c4)c(SC(C)C)s3)c2C(=O)O)c1`, for which the concentration for a half-maximal effect (EC50) worked out at 0.663 µM. On to `COc1ccccc1-c1c(C)nn(-c2nc(-c3ccc(Cl)c(Cl)c3)c(SC(C)C)s2)c1C(=O)O`, for which the EC50 came to 14.7 µM. Same read-out and setting: in the case of `Cc1nn(-c2nc(-c3ccc(Cl)c(Cl)c3)c(SC(C)C)s2)c(C(=O)O)c1-c1cncnc1` it was 22 µM; in that of `Cc1nn(-c2nc(-c3ccc(Cl)c(Cl)c3)c(SC(C)C)s2)c(C(=O)O)c1-c1cc(C(F)(F)F)cc(C(F)(F)F)c1`, 1.8 µM; in that of `Cc1nn(-c2nc(-c3ccc(Cl)c(Cl)c3)c(SC(C)C)s2)c(C(=O)O)c1-c1cccc(Cl)c1C`, 5.1 µM. `CNc1cc(-c2c(C)nn(-c3nc(-c4ccc(Cl)c(Cl)c4)c(SC(C)C)s3)c2C(=O)O)ccn1`: the half-maximal effective concentration (EC50) worked out at 18 µM.

For the molecule `COc1cccc(-c2c(C)nn(-c3nc(-c4ccc(Cl)c(Cl)c4)c(SC(C)C)s3)c2C(=O)O)c1`, the EC50 stood at 14 µM. As to `Cc1nn(-c2nc(-c3ccc(Cl)c(Cl)c3)c(SC(C)C)s2)c(C(=O)O)c1-c1cnn(C)c1`, the EC50 came out at 6.8 µM. The same measure, in the same setting: then `COc1cncc(-c2c(C)nn(-c3nc(-c4ccc(Cl)c(Cl)c4)c(SC(C)C)s3)c2C(=O)O)c1`, with 21 µM. `Cc1cc(C)cc(-c2c(C)nn(-c3nc(-c4ccc(Cl)c(Cl)c4)c(SC(C)C)s3)c2C(=O)O)c1`: the 50% effective concentration (EC50) was determined as 2.7 µM. Take `Cc1nn(-c2nc(-c3ccc(Cl)c(Cl)c3)c(SC(C)C)s2)c(C(=O)O)c1-c1ccccc1[N+](=O)[O-]`: the EC50 came to 4.7 µM. Consider `CCSc1sc(-n2nc(C)c(Cc3ccccc3[N+](=O)[O-])c2C(=O)OC)nc1-c1ccc(Cl)c(Cl)c1`, for which the half-maximal effective concentration (EC50) worked out at 106 µM. On to `Cc1nn(-c2nc(-c3ccc(Cl)c(Cl)c3)c(SC(C)C)s2)c(C(=O)O)c1Cc1ccccc1[N+](=O)[O-]`, for which the EC50 turned out to be 20 µM. With `Cc1nn(-c2nc(-c3ccc(Cl)c(Cl)c3)c(SC(C)C)s2)c(C(=O)O)c1-c1ccc(C(F)(F)F)cc1`, the EC50 worked out at 3.5 µM.

Consider `Cc1nn(-c2nc(-c3ccc(Cl)c(Cl)c3)c(SC(C)C)s2)c(C(=O)O)c1-c1ccccc1C(F)(F)F`, for which the EC50 came to 5.2 µM.

The assay is the same for the next values; noted with them: bjab.
Regarding `Cc1nn(-c2nc(-c3cccnc3)c(SC(C)C)s2)c(C(=O)O)c1-c1cc(Cl)cc(Cl)c1`, the 50% effective concentration (EC50) entry was “Not Active”. Turning to `Cc1nn(-c2nc(-c3ccc4nccn4c3)c(SC(C)C)s2)c(C(=O)O)c1-c1cc(Cl)cc(Cl)c1`, the EC50 result was “Not Active”.

The test system of the next assay is HCT-116. The assay can be described thus: Cell cycle arrest in human HCT116 cells assessed as reduction in cell levels at M-phase at 0.001 to 10 uM after 24 hrs by EdU-staining based high content imaging analysis. In kind it is functional.
Settings: not given
An outline of the steps:
as §1
With `CC(=O)Nc1ccc(-c2c(C)nn(-c3nc(-c4ccc(Cl)c(Cl)c4)c(SC(C)C)s3)c2C(=O)O)cc1`, the outcome was inactive.

Another assay concerns HCT-116. The assay can be described thus: Cell cycle arrest in human HCT116 cells assessed as reduction in cell levels at S-phase at 0.001 to 10 uM after 24 hrs EdU-staining based high content imaging analysis. In kind it is functional.
Settings: not given
The method, boiled down: as §1
With `CC(=O)Nc1ccc(-c2c(C)nn(-c3nc(-c4ccc(Cl)c(Cl)c4)c(SC(C)C)s3)c2C(=O)O)cc1`, the outcome was inactive. Turning to `Cc1nn(-c2nc(-c3ccc(Cl)c(Cl)c3)c(SC(C)C)s2)c(C(=O)O)c1-c1cnccn1`, the result was Active.

Another assay concerns HCT-116. Kind of assay: Cell cycle arrest in human HCT116 cells assessed as reduction in cell levels at S/G2 phase at 0.001 to 10 uM after 24 hrs by EdU-staining based high content imaging analysis.
Settings: not given
In kind it is functional. An outline of the steps:
as §1
As for `CC(=O)Nc1ccc(-c2c(C)nn(-c3nc(-c4ccc(Cl)c(Cl)c4)c(SC(C)C)s3)c2C(=O)O)cc1`, the outcome was inactive.

Values taken from ChEMBL document CHEMBL4219038, “1-Thiazol-2-yl-N-3-methyl-1H-pyrozole-5-carboxylic acid derivatives as antitumor agents” (Bioorg Med Chem Lett, 2017).
